The source of these data is paper PMC11451940 (RSC Medicinal Chemistry, 2024).

Assay [1] relates to MCF-7 cells (breast adenocarcinoma). In words: MTT in vitro cytotoxicity, MCF-7. The class given is cell-based, human. The following applies: read-out: IC50 ± SD, MCF-7. The method, boiled down:
(§1)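 MTT assay on ATCC human lines cultured per supplier instructions: A2780, A2780R, MCF-7, PC-3, A549, HOS and normal foetal fibroblast MRC-5. Exposure was 24 h for all lines; A2780 was also tested at 48 and 72 h. IC50 came from dose–response curves, given ± SD from triplicate experiments. Selectivity index = IC50(MRC-5)/IC50(A2780).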

The subject of assay [2] is PC-3 cells (prostate adenocarcinoma). Nature of the assay: MTT in vitro cytotoxicity, PC-3. The class given is cell-based, human. The settings on record: read-out: IC50 ± SD, PC-3. The method, boiled down: as §1
Assay [3] concerns A2780R cells (cisplatin-resistant ovarian carcinoma). In words: MTT in vitro cytotoxicity, A2780R. The class given is cell-based, human. The settings on record: read-out: IC50 ± SD, A2780R. In outline: as §1
The test system of assay [4] is A2780 cells (human ovarian carcinoma). Nature of the assay: MTT in vitro cytotoxicity, A2780. The class given is cell-based. In outline: as §1
For assay [5], the system named is A549 cells (lung adenocarcinoma). In words: MTT in vitro cytotoxicity, A549. The class given is cell-based, human. The following applies: read-out: IC50 ± SD, A549. In outline:
as §1

Assay [6] relates to MRC-5 cells (human foetal fibroblasts). In words: MTT in vitro cytotoxicity, normal MRC-5. The following applies: for IC50: read-out: IC50 ± SD, MRC-5. The class given is cell-based. In outline:
as §1

Assay [7] has as its system HOS cells (bone osteosarcoma). Nature of the assay: MTT in vitro cytotoxicity, HOS. The class given is cell-based, human. The following applies: read-out: IC50 ± SD, HOS. In outline: as §1
The test system of a further assay is HeLa. The following applies: 72 h of incubation; cited from earlier work.
The next assay deals with PC3. The following applies: 72 h of incubation; cited from earlier work.
The next assay deals with HL60 cells. The following applies: read-out: IC50 on HL60 cells; 48 h of incubation; cited from earlier work.
For a further assay, the system named is 3T3. The settings on record: 72 h of incubation; cited from earlier work.
Setting [8] is: read-out: IC50 ± SD, A2780, 72 h, 72 h incubation time, MTT.

Converted amounts (≈) assume the structure as drawn. “And” between values parts separate entries of the source, which are not always exact repeats. Equal values may be shown once. Read-outs that look alike come from different tables or passages of the source.

One may read the IC50 as the concentration at which inhibition is half-maximal. For the compound `N.N.[Cl][Pt][Cl]` [Cisplatin], the IC50 is 37 ± 2.2 µM in assay [1] (24 h of incubation, MTT); over 50 µM in assay [2] (24 h of incubation, MTT); 42.7 ± 3.8 µM in [3] (24 h of incubation, MTT); 6.5 ± 3.2 µM in assay [4] (read-out: IC50 ± SD, A2780, 48 h, 48 h incubation time, MTT); 3.7 ± 0.2 µM in assay [4] (setting [8]); 15.2 µM and 15.4 µM in assay [4] (read-out: IC50 ± SD, A2780, 24 h of incubation, MTT). The IC50 in assay [5] (24 h of incubation, MTT) is over 50 µM; in assay [6] (24 h of incubation, MTT, normal cells), 46.1 ± 2.4 µM; in assay [7] (24 h of incubation, MTT), over 50 µM. Further, the “SI, selectivity index expressed as IC50(MRC-5)/IC50(A2780)” value in assay [6] (24 h of incubation) is 3.0; in [6] (24 h of incubation, listed as cisplatin), “≈ 3”.
As to `CC(C)=CCC1=C(O)C(=O)c2ccccc2C1=O` [Lapachol, 2-hydroxy-3-(3-methylbut-2-en-1-yl)naphthalene-1,4-dione], in the assay with HeLa, the “IC50 on HeLa” value is 19.04 µg/mL (≈ 78.6 µM). The 50% inhibitory concentration (IC50) was over 50 µM in assay [1] (Homo sapiens, MCF7, 24 h); over 50 µM in assay [2] (Homo sapiens, PC-3, 24 h); over 50 µM in assay [3] (Homo sapiens, 24 h); over 50 µM in assay [4] (Homo sapiens, A2780, 24 h, read-out: IC50 ± SD, A2780, 24 h of incubation, MTT); 6.4 ± 0.8 µM in assay [4] (setting [8]); over 50 µM in assay [5] (Homo sapiens, A549, 24 h). Moreover, the IC50 in assay [6] (Homo sapiens, MRC5, 24 h) is over 50 µM; in the assay with HL60 cells, 25 µM; in assay [7] (Homo sapiens, HOS, 24 h) it was over 50 µM. For the same compound, the “IC50 on PC3” value in the assay with PC3 was 20.51 µg/mL (≈ 84.7 µM). For the same compound, the “IC50 on 3T3” value with 3T3 was 6.15 µg/mL (≈ 25.4 µM).
